A short description of data set [1]: Inhibition of Schistosoma mansoni AE expressed in Pichia pastoris after 20 mins. Put shortly: (§1)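 Recombinant AE zymogens expressed in Pichia pastoris; SmAE and TvAE1 autoactivated in 0.5 M sodium acetate, 4 mM DTT, pH 4.5, 37 °C, 3 h to overnight; IrAE used without activation. Buffer 0.1 M citrate phosphate, 4 mM DTT, pH 6.8 (SmAE, TvAE1) or pH 5.5 (IrAE). Inhibitor 2.0–0.0002 µM final, 20 min preincubation at room temperature; 10 µM final Cbz-Ala-Ala-Asn-AMC, 20 min; IC50 from RFU/min vs concentration.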

A further data set concerns the target T1, Caspase-3 (Homo sapiens) (UniProt P42574).
T1 sequence (whole entry): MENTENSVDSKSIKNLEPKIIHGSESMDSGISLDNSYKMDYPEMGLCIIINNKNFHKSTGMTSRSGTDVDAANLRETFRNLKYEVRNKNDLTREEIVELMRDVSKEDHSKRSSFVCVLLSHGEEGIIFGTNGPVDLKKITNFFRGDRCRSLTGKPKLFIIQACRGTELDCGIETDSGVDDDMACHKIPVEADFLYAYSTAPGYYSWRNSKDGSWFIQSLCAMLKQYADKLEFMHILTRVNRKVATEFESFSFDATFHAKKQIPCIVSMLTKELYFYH
The data set is described as follows: Inhibition of caspase 3 assessed as ratio of pseudo-first-order inhibition rate constant to inhibitor concentration. In outline:
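Caspase-3 (1 nM final) preactivated 10 min at 37 °C in 40 mM Pipes, 200 mM NaCl, 0.2% CHAPS, 20% sucrose mixed 1:1 with 20 mM DTT, pH 7.2; enzyme added to inhibitor plus Ac-Asp-Glu-Val-Asp-AMC; progress curves 20 min at 37 °C (ex 360, em 465 nm); duplicates; rates corrected for substrate (KM 9.7 µM).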

For data set [2], the target named is Cathepsin B (Homo sapiens) (UniProt P07858). In words: Inhibition of cathepsin B assessed as ratio of pseudo-first-order inhibition rate constant to inhibitor concentration.
The next data set concerns the target Caspase-8 (Homo sapiens) (UniProt Q14790). The data set is described as follows: Inhibition of caspase 8 assessed as ratio of pseudo-first-order inhibition rate constant to inhibitor concentration. Put shortly:
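Caspase-8 at 50 nM final, assayed in the same Pipes/NaCl/CHAPS/sucrose/DTT buffer, pH 7.2, 37 °C with Ac-Asp-Glu-Val-Asp-AMC by the progress curve method; inhibitor stocks 5 × 10^-3 to 2.42 × 10^-6 M in DMSO; rates corrected for substrate using KM 6.79 µM.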

Data set [3] can be described thus: Stability assessed as half life in citrate phosphate buffer at pH 6.8 in presence of dithiothreitol. Particulars: citrate phosphate buffer with dithiothreitol. In kind it is physicochemical.
Another data set deals with T2, Papain (Carica papaya) (UniProt P00784).
T2 sequence (whole entry): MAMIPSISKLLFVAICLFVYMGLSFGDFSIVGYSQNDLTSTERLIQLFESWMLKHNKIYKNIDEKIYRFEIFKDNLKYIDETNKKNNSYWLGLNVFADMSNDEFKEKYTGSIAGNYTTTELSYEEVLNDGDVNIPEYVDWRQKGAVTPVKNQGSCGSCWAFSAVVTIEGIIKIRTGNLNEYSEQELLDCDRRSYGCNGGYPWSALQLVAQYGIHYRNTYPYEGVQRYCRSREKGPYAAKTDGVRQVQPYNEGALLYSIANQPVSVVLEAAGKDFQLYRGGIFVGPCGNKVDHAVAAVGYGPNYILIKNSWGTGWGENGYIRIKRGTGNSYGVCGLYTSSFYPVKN
The data set is described as follows: Inhibition of papain assessed as ratio of pseudo-first-order inhibition rate constant to inhibitor concentration. In outline: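 Papain, about 0.29 mg/mL, incubated with inhibitor in 50 mM Hepes, 2.5 mM DTT, 2.5 mM EDTA, pH 7.5; aliquots taken over time into 53.7 µM Cbz-Phe-Arg-pNA; p-nitroanilide release read at 405 nm at room temperature; pseudo-first-order inactivation kinetics.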

Data set [4] is described as follows: Inhibition of Trichomonas vaginalis G3 AE1 expressed in Pichia pastoris after 20 mins. In outline: as §1
Data set [5] has as its target T3, Clostripain (Clostridium histolyticum) (UniProt P09870).
T3 sequence (whole entry): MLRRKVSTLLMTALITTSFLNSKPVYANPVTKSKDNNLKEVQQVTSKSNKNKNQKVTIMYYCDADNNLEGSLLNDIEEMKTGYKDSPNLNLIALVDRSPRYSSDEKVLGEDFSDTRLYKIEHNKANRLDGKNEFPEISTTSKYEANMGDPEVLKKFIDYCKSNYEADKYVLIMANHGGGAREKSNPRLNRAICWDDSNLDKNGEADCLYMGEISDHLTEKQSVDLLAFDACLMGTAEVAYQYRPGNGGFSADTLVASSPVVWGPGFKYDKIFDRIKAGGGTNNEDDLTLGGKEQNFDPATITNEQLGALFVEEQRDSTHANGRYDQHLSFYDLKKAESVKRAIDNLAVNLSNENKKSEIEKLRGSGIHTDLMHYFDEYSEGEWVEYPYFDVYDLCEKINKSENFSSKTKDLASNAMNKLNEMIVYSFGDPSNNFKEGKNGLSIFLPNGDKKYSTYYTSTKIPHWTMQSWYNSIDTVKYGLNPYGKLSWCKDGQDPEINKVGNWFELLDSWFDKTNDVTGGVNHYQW
The data set is described as follows: Inhibition of sClostridium histolyticum clostripain assessed as ratio of pseudo-first-order inhibition rate constant to inhibitor concentration. As to conditions: Hathewaya histolytica. In outline:
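Clostripain activated in 8 mM DTT, then incubated with inhibitor (DMSO) in 20 mM Tris-HCl, 10 mM CaCl2, 0.005% Brij 35, 2 mM DTT, pH 7.6; aliquots taken at intervals into buffer with Cbz-Phe-Arg-AMC; fluorescence at 465 nm; pseudo-first-order kinetics.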

The source made the active and inactive calls.

Sequence of Caspase-8 (Homo sapiens) (Q14790 217-374 limits assumed): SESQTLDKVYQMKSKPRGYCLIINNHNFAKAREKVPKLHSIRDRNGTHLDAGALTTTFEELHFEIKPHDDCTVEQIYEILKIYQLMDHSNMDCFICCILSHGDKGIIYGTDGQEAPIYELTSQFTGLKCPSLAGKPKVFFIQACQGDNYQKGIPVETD
Sequence of Caspase-8 (Homo sapiens) (Q14790 385-479 limits assumed): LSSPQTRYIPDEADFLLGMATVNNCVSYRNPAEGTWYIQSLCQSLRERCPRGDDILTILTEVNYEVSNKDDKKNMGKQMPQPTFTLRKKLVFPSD

The IC50 is the point on the concentration scale where inhibition reaches its midpoint. By half-life is commonly meant the time needed for the level to fall by half in the phase considered. In the case of `C[C@H](NC(=O)OCc1ccccc1)C(=O)N[C@@H](C)C(=O)NN(CC(N)=O)C(=O)/C=C/C(=O)N(Cc1ccccc1)Cc1ccccc1`, the IC50 amounted to 45 nM in data set [1] and 10 nM in data set [4]. The result (on Caspase-3 (Homo sapiens); in data set [2]; on Caspase-8 (Homo sapiens); in data set [5]) was inactive. In data set [3], the half-life is 17 min. Further, on Papain (Carica papaya), the Ratio came to 1 M⁻¹ s⁻¹.

Take `C[C@H](NC(=O)OCc1ccccc1)C(=O)N[C@@H](C)C(=O)NN(CC(N)=O)C(=O)/C=C/C(=O)N(C)Cc1ccccc1`: the outcome (on Caspase-3 (Homo sapiens); in data set [2]; on Caspase-8 (Homo sapiens); at Papain (Carica papaya); in data set [5]) was inactive. In data set [3], the half-life came to 20 min. The IC50 in data set [4] came to 0.55 nM.

On to `CCOC(=O)/C=C/C(=O)N(CC(N)=O)NC(=O)[C@H](C)NC(=O)[C@H](C)NC(=O)OCc1ccccc1`, for which the IC50 in data set [1] is 31 nM; in data set [4] it was 4.5 nM. Besides, the result (at Caspase-3 (Homo sapiens); on Caspase-8 (Homo sapiens); on Papain (Carica papaya); in data set [5]) was inactive. Further, in data set [2], the Ratio was < 1 M⁻¹ s⁻¹. The half-life in data set [3] worked out at 3.7 min.

`C[C@H](NC(=O)OCc1ccccc1)C(=O)N[C@@H](C)C(=O)NN(CC(N)=O)C(=O)/C=C/C(=O)N(C)Cc1cccc2ccccc12`: the IC50 is 35 nM in data set [1] and < 1 nM in data set [4]. The result (on Caspase-3 (Homo sapiens); in data set [2]; at Caspase-8 (Homo sapiens); on Papain (Carica papaya); in data set [5]) was inactive.

Values taken from ChEMBL document CHEMBL1150273, “Aza-peptidyl Michael acceptors. A new class of potent and selective inhibitors of asparaginyl endopeptidases (legumains) from evolutionarily diverse pathogens” (J Med Chem, 2008).
